Compound activity: PubChem BioAssay, The Scripps Research Institute Molecular Screening Center
MBD2 inh: inhibitors of MBD2 binding to methylated DNA, primary screen, biochemical, TR-FRET, DNA-binding domain, human; MBD2 binding to methylated oligonucleotide; Methyl-CpG-binding domain protein 2 (Homo sapiens), Q9UBB5; AID 686964, 2013; actives 0.31% (n = 370,000); inhibition, % at 4.4 µM; in the data active = inhibition above about 13%
LEDGF integ inh: blockers of LEDGF/p75-dependent integrase strand transfer – biochemical, TR-FRET, high throughput, primary screen | TR-FRET IN-LEDGF/p75 DNA integration, Eu/Cy5 | inhibition, % at 3.7 µM | AID 743269, 2014 | actives 0.64% (n = 370,000);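 active = inhibition above the screen-wide mean plus 3 SD, cut at about 13% in these data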;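 note: signal is the Cy5 over europium emission ratio at 671 and 618 nm; 0% = plate median of compound wells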
UHRF1 binding: UHRF1 methylated DNA binding inhibitors, primary screen, counter-screen for MBD2 inhibitor project, biochemical, TR-FRET, human UHRF1, single concentration. E3 ubiquitin-protein ligase UHRF1 (Homo sapiens), Q96T88. UHRF1 binding to methylated oligo. inhibition, % at 4.4 µM. actives 0.75% (n = 370,000). AID 687016, 2013; in the data active = inhibition above about 21%;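 note: UHRF1 SRA domain binding a hemimethylated CpG hairpin DNA probe; 0% = median of test compound wells and 100% = reference inhibitor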
Target sequence (Q96T88 whole entry, looked up, the tested form may be a part): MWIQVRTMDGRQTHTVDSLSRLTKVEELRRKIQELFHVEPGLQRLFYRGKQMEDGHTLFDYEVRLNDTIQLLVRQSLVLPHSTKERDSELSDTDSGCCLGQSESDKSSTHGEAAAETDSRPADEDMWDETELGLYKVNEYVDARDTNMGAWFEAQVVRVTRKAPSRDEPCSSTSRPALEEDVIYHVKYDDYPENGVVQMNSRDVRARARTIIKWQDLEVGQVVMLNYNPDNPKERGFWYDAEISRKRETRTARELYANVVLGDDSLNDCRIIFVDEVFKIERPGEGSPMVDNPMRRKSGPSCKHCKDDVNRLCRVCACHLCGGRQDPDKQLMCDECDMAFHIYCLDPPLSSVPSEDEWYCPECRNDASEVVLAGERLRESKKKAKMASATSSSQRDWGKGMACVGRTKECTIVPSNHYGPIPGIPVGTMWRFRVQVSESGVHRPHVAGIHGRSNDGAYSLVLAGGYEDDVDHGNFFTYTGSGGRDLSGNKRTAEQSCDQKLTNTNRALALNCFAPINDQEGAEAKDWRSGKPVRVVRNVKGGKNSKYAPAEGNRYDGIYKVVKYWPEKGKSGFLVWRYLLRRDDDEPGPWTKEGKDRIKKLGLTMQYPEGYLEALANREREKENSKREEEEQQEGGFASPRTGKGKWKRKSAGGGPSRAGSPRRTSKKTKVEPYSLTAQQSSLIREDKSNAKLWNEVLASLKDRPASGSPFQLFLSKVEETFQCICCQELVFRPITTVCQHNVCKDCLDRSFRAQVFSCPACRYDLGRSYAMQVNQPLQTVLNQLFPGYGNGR
PRMT1 FP inh: PRMT1 methyltransferase inhibitors, primary screen, biochemical, fluorescence polarization. recombinant PRMT1, activity-based probe fluorescence polarization. inhibition, % at 2.79 µM. Protein arginine N-methyltransferase 1 (Homo sapiens), Q99873. actives 1.3% (n = 370,000);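 active = inhibition above about 21% made by adding two undisclosed values, limit read from the data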
ABHD5-PLIN5 inh: ABHD5-PLIN5 interaction inhibitors, primary screen, cell lysate, split luciferase complementation, luminescence; Perilipin-5 (Homo sapiens) + 1-acylglycerol-3-phosphate O-acyltransferase ABHD5 (Homo …; Split G. princeps luciferase complementation, 4 h; inhibition, % at 4 µM; actives 0.78% (n = 360,000); AID 602281, 2012;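 active = inhibition above the mean inhibition across every tested compound plus 3 SD, cut at about 22% in these data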;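 note: 0% = DMSO only wells and the 100% control is not disclosed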
RBBP9 inh: human RBBP9 inhibitors, primary screen, biochemical, fluorescence polarization, FP-Rh probe, HTS | recombinant RBBP9 | inhibition, % at 7.94 µM | actives 0.2% (n = 220,000) | AID 1515, 2009;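 active = inhibition above the campaign mean of all tested compounds plus 3 SD, cut at about 14% in these data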;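 note: plate controls were DMSO wells with RBBP9 for no effect and wells lacking RBBP9 protein for full effect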
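Material: RBBP9 protein. Amount: RBBP9 at 2.5 µM in dispensed solution, before mixing. Schedule: 30 min then 45 min, 25 °C. Medium: Tris buffer pH 8.0, NaCl, Pluronic. Measured by: fluorescence polarization. Measure: percent inhibition from mP, scaled between DMSO and no-protein wells. Replication: one well per compound.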
Numbers without * were called inactive; . = not tested or not shown. Rows were chosen to be rich in hits. Some 3.1% of all compounds tested hit in one or more screens of this group.

SMILES	MBD2 inh	LEDGF integ inh	UHRF1 binding	PRMT1 FP inh	ABHD5-PLIN5 inh	RBBP9 inh
Cc1cc(O)ccc1N/C=C1\CCCC1=O	-1.2	5.5	1.1	30.2*	-3.5	8.3
O=Cc1ccc(-c2cccs2)s1	-2.6	4.8	1.5	-4.8	-12.4	.
CSc1nc(SCC(N)=O)c2c3c(sc2n1)CN(C)CC3	8.7	4.8	5.8	10.2	13.4	-11.9
Cc1ccc(C)c(N2C(=N)S/C(=C\c3ccc(-c4ccccc4C(=O)O)o3)C2=O)c1	11.3	-3.8	21.0*	6.9	1.6	-7.0
C=C(C)C(=O)N1CC2(CC(c3cccc(NC(=O)/C=C\C=C/C)c3)=NO2)C[C@H]1C(N)=O (some centres not stated)	2.1	2.4	3.9	1.5	9.0	.
COC(=O)c1ccc2nc(-c3ccc(Cl)cc3)c(Cc3ccc(OC)cc3C)n2c1	10.4	1.0	24.9*	1.9	-3.6	.
COC(=O)c1oc2c(c1C)C(=O)CCC2	1.5	-5.6	3.1	-0.1	9.6	-9.2
COCc1cn(-c2ccc3c(c2)[C@@]2(CC(=O)N(C)C2c2ccccc2)C(=O)N3CC(C)C)nn1 (some centres not stated)	4.0	4.7	-2.1	-5.2	.	.
Cc1occc1-c1nnc(SCC(=O)NC(C)(C)C)n1CC(C)C	1.1	-0.5	4.4	2.5	-2.4	3.4
Cc1ccc(-c2csc(NCCn3c(-c4ccncc4)nc4cc(C(F)(F)F)ccc43)n2)cc1	-0.5	-3.0	2.8	1.8	-2.6	.
Cc1ccccc1CN(C)CCS(=O)(=O)c1cc(Cl)ccc1Cl	4.3	0.5	0.7	0.6	22.6*	.
COc1cc(NC(=O)c2ccccc2)c(C)cc1NC(=O)CSc1nnc(-c2ccccc2F)n1-c1ccc(C)cc1	-3.6	1.9	1.7	-7.4	.	.
COc1cccc(C(=O)/C=C/c2ccc(SC)cc2)c1	2.9	2.2	-1.8	0.4	22.7*	-0.8
Cc1ccc(NC2=NCCC2)cc1Cl	-3.9	3.5	0.5	-3.7	-1.7	-8.7
O=C(Nc1ccc(Cl)cc1)Nc1ccccc1Sc1ncc([N+](=O)[O-])s1	-2.8	-1.5	-3.0	49.6*	-19.1	0.2
CN(C)[C@H]1CCN(c2cccc3c2S(=O)(=O)N2CC[C@@H](C2)O3)C1	-4.8	5.0	0.1	0.5	.	.
Cc1cc(NS(=O)(=O)c2ccc(NC(=O)/C=C/c3ccco3)cc2)nc(C)n1	-0.4	-2.5	3.0	24.2*	-1.1	-7.1
O=C(O)/C=C\C(=O)Nc1ccccc1C#Cc1ccc(Br)cc1	7.2	-1.5	19.7	22.0*	-7.7	-10.2
CNC(=O)c1ccc(S(=O)(=O)c2ccc(Cl)cc2)c(NC(C)=O)c1	1.8	-3.1	0.5	-0.6	4.4	.
N#C/C(=C\c1ccc(F)c(Br)c1)C(=O)NC1CC1	-6.0	1.1	-2.5	-3.0	1.5	.
Cc1nnnn1/C(=C\c1ccccc1)C(=O)OCC(=O)Nc1cccc(S(=O)(=O)N(C)C)c1	7.4	-8.3	2.8	13.1	49.8*	.
Cc1cc(C)c2nc(NNC(=O)c3ccc(S(=O)(=O)N4CCc5ccccc5C4)cc3)sc2c1	-2.4	19.6*	-3.1	-7.1	29.9*	-6.2
O=C(OCC(=O)N1CCN(C(=O)c2ccco2)CC1)c1cc(-c2ccco2)nc2ccccc12	.	.	.	.	23.9*	-5.1
c1ccc(C2OC3c4cccc5cccc(c45)C3N2c2ccccc2)cc1 (configuration not stated)	-9.0	3.6	-16.1	24.5*	-14.1	-8.7
COC(=O)c1ccc2nc(-c3ccc(OC)c(OC)c3)c(Cc3ccc(OC)cc3C)n2c1	11.6	-3.2	21.2*	9.2	9.2	.
SMILES	MBD2 inh	LEDGF integ inh	UHRF1 binding	PRMT1 FP inh	ABHD5-PLIN5 inh	RBBP9 inh
COC(=O)C1=C(C)N(Cc2ccccc2C(F)(F)F)C(=NCc2ccc(OC)cc2)NC1c1ccc(F)cc1 (configuration not stated)	-5.2	4.2	-0.9	-7.1	.	.
Cc1ccc2occ(/C=N/NC(=O)c3ccc(Cl)cc3)c(=O)c2c1	2.8	-0.4	0.6	-0.7	10.7	.
Oc1ccc(N2CCN(C(c3cccs3)c3nnnn3CCc3ccccc3)CC2)cc1 (configuration not stated)	0.3	1.3	4.5	21.7*	4.1	9.5
CC(C)N1CCCCC(NC(=O)c2cccc(F)c2)C1=O (configuration not stated)	-4.5	-0.5	-1.2	-3.6	.	.
Cc1nc2cc(C(=O)N3c4ccccc4CC3C)ccc2s1 (configuration not stated)	6.2	-0.6	21.8*	1.3	0.8	1.8
CCOC(=O)C1(Cc2cccc(OC)c2)CCN(C/C=C/c2ccccc2)CC1	2.6	-2.1	32.5*	-0.3	0.8	-4.5
Cc1cccc(NC(=O)[C@H]2CC(=O)O[C@@H]2c2ccccc2)c1C	1.3	-4.4	3.4	-0.8	.	.
N#C/C(=C\c1ccc(N2CCOCC2)c([N+](=O)[O-])c1)c1nc2ccccc2[nH]1	-3.0	0.8	-5.0	0.6	0.4	-1.6
COc1ccc(NC(=O)N[C@@H](CCSC)C(=O)O)cc1OC	1.6	-1.5	-5.9	0.4	-1.8	-7.8
Cc1ccc(Cc2c(-c3ccc(C#N)cc3)nc3ccc(Br)cn23)cc1	11.5	1.3	22.1*	-0.9	-2.6	.
CN(Cc1ccccc1)C(=O)OCc1cn(Cc2ccccc2)nn1	-2.7	4.8	-0.7	-1.6	.	.
Cc1cc(CSc2ccccc2)ccc1NC(=O)c1ccc(Br)cc1	-2.5	0.1	32.6*	2.4	-3.2	0.1
CCOc1ccc(C(=O)CC(C(=O)O)N2CCCCC2)cc1 (configuration not stated)	.	.	.	.	84.8*	.
CNc1ccccc(-c2ccc3ccccc3n2)c1=O	-6.5	1.9	-6.5	23.9*	-5.6	-1.6
COCc1[nH]nc2c1C(c1ccc3c(c1)OCO3)N(Cc1ccccc1)C2=O (configuration not stated)	-6.2	-0.7	-0.7	16.6	.	.
CCOC(=O)c1cc(-c2ccccc2)nn1CCC#N	1.5	-1.0	43.6*	3.2	2.2	-2.0
CCOC(=O)C1=CC[C@@H](c2ccccc2)N(S(=O)(=O)c2ccc(C)cc2)[C@H]1c1ccc(C#N)cc1	2.4	-1.0	16.1	-5.1	1.9	.
Cc1occc1-c1nnc(SCC(=O)NCc2ccco2)n1CC(C)C	-3.2	11.3	5.7	10.1	23.0*	-9.1
O=S1(=O)c2ccccc2-c2c(nnn2CC2CCCCC2)CN1C1CC1	-3.9	-2.6	-1.0	0.7	.	.
COc1ccccc1NS(=O)(=O)c1cc(NC(=O)C2=NNC(=O)CC2)ccc1C	4.2	-1.4	-0.3	4.4	2.4	.
